We go through four compounds from ChEMBL document CHEMBL1123239, “Synthesis and adrenergic activity of ring-fluorinated phenylephrines” (J Med Chem, 1986).

A short description of experiment [1]: Compound was tested for its ability to displace [3H]WB-4101 form alpha-1 adrenergic receptor site in guinea pig cerebral cortical membranes. More on the design: species or system Cavia porcellus. Put shortly: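 Guinea pig (male Hartley) cerebral cortex membranes in 50 mM Tris-HCl pH 7.4, ~0.9–1.2 mg protein/mL. […] Ki from IC50 by Cheng-Prusoff; 3–5 experiments or one in triplicate.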

For experiment [2], the species on record is Cavia porcellus. In words: Compound was evaluated for its agonist potency by measurement of contraction of guinea pig aortic strips. The format is functional. The settings on record: Aorta. The method in brief: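 Cumulative concentration-response, 3–200 μM in 2–3-fold steps. Isometric tension recorded; EC50 = concentration giving half of maximal contraction to supramaximal (-)-NE (30–50 μM), measured before and after each curve.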

The species entered for experiment [3] is Cavia porcellus. Description: Compound was evaluated for its agonist potency by measurement of potentiation of 2-chloroadenosine stimulation of cyclic AMP accumulation in guinea pig cerebral cortical synaptoneurosomal preparations. The format is functional.
For experiment [4], the species on record is Cavia porcellus. Description: Stimulation of [3H]phosphatidylinositol turnover in synaptoneurosomes at a concentration of 100 uM. Format: functional. The method in brief: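 Nonfiltered guinea pig cortical synaptoneurosomes prelabeled 60 min at 37 °C with 1 μM [3H]inositol in Krebs–Henseleit buffer under O2/CO2 (95:5). Washed, resuspended with 10 mM LiCl (~1 mg protein/tube). Agonist at 100 μM, 90 min at 37 °C. Stopped by centrifugation, TCA extraction; [3H]inositol phosphates measured in supernatant.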

Experiment [5] has as its target T1, Adrenergic receptor alpha-2 (Homo sapiens, UniProt P08913+P18825+P18089).
T1 sequence (P08913 whole entry): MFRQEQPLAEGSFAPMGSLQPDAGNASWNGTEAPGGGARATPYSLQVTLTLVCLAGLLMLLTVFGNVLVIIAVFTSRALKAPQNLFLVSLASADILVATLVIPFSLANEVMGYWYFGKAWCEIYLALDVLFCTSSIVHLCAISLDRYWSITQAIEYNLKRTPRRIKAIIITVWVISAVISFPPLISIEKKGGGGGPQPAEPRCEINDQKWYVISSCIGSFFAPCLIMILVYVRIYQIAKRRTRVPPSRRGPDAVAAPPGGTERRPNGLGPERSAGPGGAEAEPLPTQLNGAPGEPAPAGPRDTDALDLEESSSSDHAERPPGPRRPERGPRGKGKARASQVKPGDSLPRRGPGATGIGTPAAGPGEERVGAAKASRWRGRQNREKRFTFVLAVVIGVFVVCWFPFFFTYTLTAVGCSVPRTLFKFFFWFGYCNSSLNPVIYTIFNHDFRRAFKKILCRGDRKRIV
T1 sequence (P18825 whole entry): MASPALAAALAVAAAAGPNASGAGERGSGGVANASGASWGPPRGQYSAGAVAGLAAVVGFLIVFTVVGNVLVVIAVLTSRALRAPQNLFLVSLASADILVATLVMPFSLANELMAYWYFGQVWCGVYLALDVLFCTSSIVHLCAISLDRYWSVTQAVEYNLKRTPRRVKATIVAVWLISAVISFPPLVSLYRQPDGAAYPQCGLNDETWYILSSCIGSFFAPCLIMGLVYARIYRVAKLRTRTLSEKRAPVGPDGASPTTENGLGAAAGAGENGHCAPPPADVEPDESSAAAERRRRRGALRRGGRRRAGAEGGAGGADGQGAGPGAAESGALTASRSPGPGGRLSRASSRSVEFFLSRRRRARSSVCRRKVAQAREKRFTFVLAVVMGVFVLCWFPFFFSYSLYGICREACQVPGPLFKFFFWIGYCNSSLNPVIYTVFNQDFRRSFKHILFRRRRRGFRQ
T1 sequence (P18089 whole entry): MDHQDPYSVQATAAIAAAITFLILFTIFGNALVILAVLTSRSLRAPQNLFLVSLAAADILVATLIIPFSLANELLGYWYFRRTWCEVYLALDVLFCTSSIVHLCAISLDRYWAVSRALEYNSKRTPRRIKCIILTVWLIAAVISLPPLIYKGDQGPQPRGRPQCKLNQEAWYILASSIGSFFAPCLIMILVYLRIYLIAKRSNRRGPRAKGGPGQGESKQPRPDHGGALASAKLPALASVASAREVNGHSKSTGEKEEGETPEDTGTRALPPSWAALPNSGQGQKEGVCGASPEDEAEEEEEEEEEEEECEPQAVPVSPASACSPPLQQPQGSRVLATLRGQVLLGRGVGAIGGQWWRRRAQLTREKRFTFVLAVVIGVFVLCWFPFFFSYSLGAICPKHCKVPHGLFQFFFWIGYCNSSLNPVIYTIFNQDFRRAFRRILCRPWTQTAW
In words: (§1) Compound was tested for its ability to displace [3H]clonidine form alpha-2 adrenergic receptor site in guinea pig cerebral cortical membranes. More on the design: species or system Cavia porcellus. As to conditions: target entry is the homologue from another species. Put shortly:
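Guinea pig (male Hartley) cerebral cortex membranes in 50 mM Tris-HCl pH 7.4. Ki from IC50 by Cheng-Prusoff; 3–5 experiments or one in triplicate.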

Experiment [6] can be described thus: Compound was tested for its ability to displace [3H]-prazosin form alpha-1 adrenergic receptor site in guinea pig cerebral cortical membranes. On the set-up: species or system Cavia porcellus. Put shortly: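 Guinea pig (male Hartley) cerebral cortex membranes, homogenised and washed in 50 mM Tris-HCl pH 7.4, ~0.9–1.2 mg protein/mL. 0.5 nM [3H]prazosin (Kd 0.5 nM), 30 min at 30 °C; nonspecific with 10 μM phentolamine. Ki from IC50 by Cheng-Prusoff; 3–5 experiments or one in triplicate.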

Experiment [7] has as its target T1, Adrenergic receptor alpha-2. Described as §1. On the set-up: species or system Cavia porcellus. The settings on record: target entry is the homologue from another species. The method in brief: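 Guinea pig (male Hartley) cerebral cortex membranes in 50 mM Tris-HCl pH 7.4. […] Ki from IC50 by Cheng-Prusoff; 3–5 experiments or one in triplicate.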
This is another data set of the same source.

In general, Ki refers to a dissociation constant, usually derived from enzyme kinetics or from competition with a known ligand. Low values mean a stronger hold on the target, high ones a looser hold on the target. Broadly, the EC50 is the concentration needed to bring the measured effect to its halfway point. `CNC[C@H](O)c1cccc(O)c1` [PHENYLEPHRINE] displayed a Ki in experiment [1] of 2.5 µM. In addition, the EC50 amounted to 27 µM in the experiment listed under Cavia porcellus [2] and 26 µM in the experiment filed under Cavia porcellus [3]. In addition, in the experiment listed under Cavia porcellus [4], the Control stood at 161%.

Regarding `CNCC(O)c1cccc(O)c1F` (racemic), the Ki came out at 1.2 µM in experiment [5], 6.6 µM in experiment [1] and 17 µM in experiment [6]. Moreover, the EC50 is 105 µM in the experiment filed under Cavia porcellus [2] and 40 µM in the experiment listed under Cavia porcellus [3]. The compound also returned a Control in the experiment filed under Cavia porcellus [4] of 134%.

With `CNCC(O)c1ccc(F)c(O)c1` (racemic), the Ki worked out at 1 µM in experiment [7], 3.7 µM in experiment [1] and 10 µM in experiment [6]. Also, the EC50 is 39 µM in the experiment filed under Cavia porcellus [2] and 35 µM in the experiment filed under Cavia porcellus [3]. Besides, in the experiment listed under Cavia porcellus [4], the Control came to 136%.

With `CNCC(O)c1cc(O)ccc1F` (racemic), the Ki came out at 0.23 µM in experiment [7], 1.3 µM in experiment [1] and 2.1 µM in experiment [6]. For the same compound, the concentration giving a half-maximal response (EC50) worked out at 11 µM in the experiment listed under Cavia porcellus [2] and 4 µM in the experiment listed under Cavia porcellus [3]. Also, in the experiment filed under Cavia porcellus [4], the Control is given as 162%.
